Assays:
[1] = molecular target: T1, Glutathione reductase, mitochondrial (Homo sapiens, UniProt P00390); experiment: Inhibitory activity against human erythrocyte glutathione reductase; '*' indicates No inhibition
T1 sequence (P00390 whole entry): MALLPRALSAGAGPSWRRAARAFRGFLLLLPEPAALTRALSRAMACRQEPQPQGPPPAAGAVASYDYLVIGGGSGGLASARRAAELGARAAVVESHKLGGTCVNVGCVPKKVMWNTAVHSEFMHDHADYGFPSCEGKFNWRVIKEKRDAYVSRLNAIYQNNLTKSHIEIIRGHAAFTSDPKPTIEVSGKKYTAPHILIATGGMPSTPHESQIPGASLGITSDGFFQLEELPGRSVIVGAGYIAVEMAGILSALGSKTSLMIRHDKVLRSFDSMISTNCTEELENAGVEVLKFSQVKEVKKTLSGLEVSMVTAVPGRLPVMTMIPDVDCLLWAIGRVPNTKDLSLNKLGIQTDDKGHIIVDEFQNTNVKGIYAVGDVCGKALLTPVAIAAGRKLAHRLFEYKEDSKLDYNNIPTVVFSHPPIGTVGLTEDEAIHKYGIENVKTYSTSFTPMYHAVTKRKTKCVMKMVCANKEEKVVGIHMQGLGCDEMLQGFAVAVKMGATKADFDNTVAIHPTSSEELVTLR
Outline: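 Enzyme was isolated from human erythrocytes and assayed spectrophotometrically at 340 nm under literature conditions. Compounds were tested up to 1 mM, or 0.1 mM where solubility was limited.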

[2] = molecular target: T2, Trypanothione reductase (Trypanosoma cruzi, UniProt P28593); experiment: Inhibitory activity against recombinant Trypanosoma cruzi (Trypanosoma cruzi) Trypanothione reductase; settings: read-out: I50
Outline: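 Recombinant T. cruzi TR, overexpressed in E. coli JM109 and homogeneous by SDS-PAGE, was used at about 0.3 µg/mL. Assay at 25 °C in 0.02 M HEPES pH 7.25 with 0.15 M KCl, 1 mM EDTA, 0.12 mM trypanothione disulfide and 0.1 mM NADPH, read at 340 nm. I50 came from nonlinear least-squares fitting of velocity versus inhibitor concentration using the linear competitive inhibition equation.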

[3] = species: Mus musculus; experiment: Effective dose against Leishmania donovani (Leishmania donovani) amastigotes in mouse peritoneal macrophages; type: functional; settings: read-out: ED50 (the source's name)
Outline: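 Mouse peritoneal macrophages kept on chamber slides in RPMI 1640 with 10% heat-inactivated foetal calf serum, 37 °C, 5% CO2, and infected with L. donovani MHOM/ET/69/L82 amastigotes taken from infected hamster spleens. After 24 h, compounds were added in a 3-fold dilution series in quadruplicate for 5 days. Slides were methanol-fixed and Giemsa-stained, then scored for the proportion of infected macrophages.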

[4] = species: Mus musculus; experiment: Effective dose against Trypanosoma cruzi (Trypanosoma cruzi) trypomastigotes in mouse peritoneal macrophages; type: functional; settings: read-out: ED50 (the source's name)
[5] = molecular target: T2, Trypanothione reductase; experiment: Inhibitory activity against recombinant Trypanosoma cruzi (Trypanosoma cruzi) Trypanothione reductase (linear competitive type)
[6] = test system: Trypanosoma brucei; experiment: Effective dose against Trypanosoma brucei) bloodstream form trypomastigotes; settings: read-out: ED50 (the source's name)
[7] = test system: Trypanosoma brucei; experiment: Effective dose against Trypanosoma brucei) bloodstream form trypomastigotes in HMI-9 medium; settings: read-out: ED50 (the source's name)
[8] = species: Mus musculus; experiment: Effective dose against Leishmania donovani (Leishmania donovani) amastigotes in mouse peritoneal macrophages; Toxic to the macrophages; type: functional, organism-based
Outline: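 Mouse peritoneal macrophages in RPMI 1640 + 10% heat-inactivated FCS, 37 °C, 5% CO2, infected with L. donovani (MHOM/ET/69/L82) amastigotes from infected hamster spleens. Compounds added 24 h post-infection in 3-fold dilutions, quadruplicate, for 5 days. Slides methanol-fixed, Giemsa-stained; proportion of infected macrophages scored.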

[9] = species: Mus musculus; experiment: Effective dose against Trypanosoma cruzi (Trypanosoma cruzi) trypomastigotes in mouse peritoneal macrophages; Toxic to the macrophages; type: functional, organism-based
Outline: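 T. cruzi (MHOM/BR/00/Y) trypomastigotes from infected L6 rat myoblast cultures infect mouse peritoneal macrophages at 5 parasites:1 macrophage, 37 °C, 5% CO2/air. Compounds in fresh medium 24 h post-infection, 3-fold dilutions, quadruplicate, 3 days. Cultures fixed, Giemsa-stained; proportion of infected macrophages scored.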

[10] = species: Mus musculus; experiment: Effective dose against Trypanosoma uM; type: functional
[11] = species: Mus musculus; experiment: Effective dose against Trypanosoma cruzi (Trypanosoma cruzi) trypomastigotes in mouse peritoneal macrophages; Range is 10-30 uM; type: functional; settings: read-out: ED50 (the source's name)

T2 sequence (P28593 whole entry): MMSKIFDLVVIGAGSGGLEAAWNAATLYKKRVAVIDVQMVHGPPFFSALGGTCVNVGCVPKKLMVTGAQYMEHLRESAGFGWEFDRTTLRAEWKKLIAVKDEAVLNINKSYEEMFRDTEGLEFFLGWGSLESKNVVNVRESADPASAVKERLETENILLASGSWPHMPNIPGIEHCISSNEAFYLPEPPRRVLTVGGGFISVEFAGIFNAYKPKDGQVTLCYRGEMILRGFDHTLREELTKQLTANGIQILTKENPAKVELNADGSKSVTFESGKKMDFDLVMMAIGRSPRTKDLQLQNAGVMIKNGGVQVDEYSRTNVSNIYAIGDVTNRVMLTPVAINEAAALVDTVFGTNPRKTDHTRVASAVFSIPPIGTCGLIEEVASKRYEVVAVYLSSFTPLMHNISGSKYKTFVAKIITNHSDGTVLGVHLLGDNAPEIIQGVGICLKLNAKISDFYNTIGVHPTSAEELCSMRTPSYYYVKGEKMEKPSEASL

Row | Structure (SMILES) | I50 [1] | IC50 [2] [µM] | EC50 [3] [µM] | other results
1 | CN(C)CCN1c2ccccc2Sc2ccc(Cl)cc21 [CHOLRPHENETHAZINE] | Not Active | 150 |  | 
2 | CN(C)C(C)(C)CN1c2ccccc2Sc2ccccc21 | Not Active | 1180 |  | 
3 | CN(C)CCCN1c2ccccc2Sc2ccc(Cl)cc21 [CHLORPROMAZINE] | Not Active | 35.4 | 4.9 | EC50 [4]: > 10 µM; Ki [5]: 10.8 µM; EC50 [6]: 3.69 µM
4 | CCN(CC)CCCC(=O)N1c2ccccc2Sc2ccc(Cl)cc21 |  | 320 |  | 
5 | CCCC(=O)N1c2ccccc2Sc2ccc(Cl)cc21 |  | 95 | > 30 | EC50 [7]: > 30 µM; EC50 [4]: > 30 µM
6 | CN(C)CCCN1c2ccccc2Sc2ccc(COc3ccc(C(C)(C)C)cc3)cc21 | Not Active | 161 | > 30 | EC50 [4]: > 30 µM; EC50 [6]: > 30 µM
7 | CN(C)CCCN1c2ccccc2Sc2ccc(C(F)(F)F)cc21 [TRIFLUPROMAZINE] | Not Active | 110 |  | Ki [5]: 30.2 µM; EC50 [6]: 3.2 µM
8 | CN(C)CCCN1c2ccccc2Sc2ccc(C(=O)O)cc21 | Not Active | 3910 |  | 
9 | CCN(CC)CCN1c2ccccc2Sc2ccc(Cl)cc21 | Not Active | 81.3 |  | 
10 | O=C(CCC(=O)N1c2ccccc2Sc2ccc(Cl)cc21)NCc1ccccc1 |  | 188 | > 30 | EC50 [7]: > 30 µM; EC50 [4]: > 30 µM
11 | CC(CN1c2ccccc2Sc2ccccc21)N(C)C (centres undefined) [PROMETHAZINE] | Not Active | 271 |  | Ki [5]: 216 µM
12 | CN(C)CCCN1c2ccccc2Sc2ccc(C(N)=O)cc21 | Not Active | 458 |  | 
13 | CC(=O)c1ccc2c(c1)N(C(C)=O)c1ccccc1S2 | Not Active | 2810 |  | 
14 | CN(C)CCCN1c2ccccc2Sc2ccc(CN)cc21 |  | 219 |  | ED50 [8]: Toxic; EC50 [7]: 0.37 µM; ED50 [9]: Toxic
15 | CC(=O)c1ccc2c(c1)N(CCCN(C)C)c1cc(C(C)=O)ccc1S2 |  | 472 | > 30 | ED50 [10]: 10 µM; EC50 [4]: > 30 µM
16 | CCN(CC)CC(=O)N1c2ccccc2Sc2ccc(Cl)cc21 |  | 829 |  | 
17 | CN(C)CCCN1c2ccccc2Sc2c(Cl)cccc21 | Not Active | 765 | 48.4 | EC50 [4]: 29.5 µM; EC50 [6]: 3.01 µM
18 | CNCCCN1c2ccccc2Sc2ccc(Cl)cc21 [NOR1-CHLORPROMAZINE] | Not Active | 126 |  | 
19 | CC(=O)c1ccc2c(c1)N(CCCN(C)C)c1cc(Cl)ccc1S2 |  | 175 | 12.1 | EC50 [7]: 1.29 µM; EC50 [4]: > 30 µM
20 | CCCCCC(=O)c1ccc2c(c1)N(CCCN(C)C)c1ccccc1S2 |  | 171 |  | EC50 [7]: > 30 µM
21 | CN(C)CCCN1c2ccccc2Sc2ccc(CO)cc21 | Not Active | 1190 |  | 
22 | CN(C)CCCN1c2ccccc2Sc2ccccc21 [PROMAZINE] | Not Active | 108 |  | Ki [5]: 59.1 µM

Row | Structure (SMILES) | I50 [1] | IC50 [2] [µM] | EC50 [3] [µM] | other results
23 | N=C(N)CCN1c2ccccc2Sc2ccccc21 |  | 992 |  | 
24 | N=C(N)CCN1c2ccccc2Sc2ccc(Cl)cc21 |  | 307 |  | 
25 | CC(CN(C)C)CN1c2ccccc2Sc2ccccc21 (centres undefined) [METHYLPROMAZINE] | Not Active | 249 |  | Ki [5]: 127 µM
26 | CNCCCN1c2ccccc2Sc2ccccc21 | Not Active | 1030 |  | 
27 | CCN(CC)CCC(=O)N1c2ccccc2Sc2ccc(Cl)cc21 [CHLORACYZINE] |  | 802 |  | 
28 | CC(=O)c1ccc2c(c1)N(CCCN(C)C)c1ccccc1S2 [ACEPROMAZINE] |  | 502 |  | ED50 [8]: Toxic; EC50 [7]: 6.42 µM; ED50 [9]: Toxic
29 | O=C(CNc1ccccc1)N1c2ccccc2Sc2ccc(Cl)cc21 |  | 256 |  | 
30 | CCCN1CCN(CCCN2c3ccccc3Sc3ccc(Cl)cc32)CC1 | Not Active | 95.5 |  | Ki [5]: 18.7 µM
31 | NCCCN1c2ccccc2Sc2ccccc21 | Not Active | 1410 | 3.3 | EC50 [4]: 54.9 µM; EC50 [6]: 3.83 µM
32 | CC(=O)N1c2ccccc2Sc2ccc(C(=O)CCl)cc21 |  | 436 |  | 
33 | O=C(CCl)N1c2ccccc2Sc2ccc(Cl)cc21 |  | 862 |  | 
34 | COC(=O)c1ccc2c(c1)N(CCCN(C)C)c1ccccc1S2 | Not Active | 348 |  | 
35 | CN(C)CCCN1c2ccccc2Sc2ccc(/C=N/O)cc21 |  | 145 | > 30 | EC50 [11]: 10 µM; EC50 [7]: 7.35 µM
36 | OCCN1CCN(CCCN2c3ccccc3Sc3ccc(C(F)(F)F)cc32)CC1 [FLUPHENAZINE] | Not Active | 73.7 | > 30 | EC50 [4]: > 30 µM; Ki [5]: 21.2 µM; EC50 [6]: > 30 µM
37 | CCC(=O)c1ccc2c(c1)N(CCCN(C)C)c1ccccc1S2 |  | 357 | > 30 | EC50 [7]: 10.1 µM; EC50 [4]: > 30 µM
38 | CC(=O)c1ccc2c(c1)N(C(C)=O)c1cc(C(C)=O)ccc1S2 |  | 49.1 | > 30 | EC50 [7]: > 30 µM; EC50 [4]: > 30 µM
39 | CN1CCN(CCCN2c3ccccc3Sc3ccc(C(F)(F)F)cc32)CC1 [TRIFLUOPERAZINE] | Not Active | 72 |  | Ki [5]: 23 µM
40 | CC(=O)c1ccc2c(c1)N(C(C)=O)c1cc(Cl)ccc1S2 |  | 402 | > 30 | EC50 [7]: > 30 µM; EC50 [4]: > 30 µM
41 | CN(C)CCCN1c2ccccc2[S+]([O-])c2ccc(Cl)cc21 (centres undefined) [CHLOROPROMAZINE SULFOXIDE] | Not Active | 76.6 |  | 
42 | O=C(CBr)N1c2ccccc2Sc2ccc(Cl)cc21 |  | 251 | 5.97 | EC50 [11]: 10 µM; EC50 [7]: 0.97 µM
43 | O=C(O)CCC(=O)N1c2ccccc2Sc2ccc(Cl)cc21 |  | 1480 |  | 
44 | CCN(CC)CCCCCC(=O)N1c2ccccc2Sc2ccc(Cl)cc21 |  | 457 |  | 
